Assay results of several laboratories.
Each line is one published result; the experiments were not run side by side.
Organism: Plasmodium falciparum
Read-out: parasite growth

| Compound | assay | test system | conditions | IC50 |
| --- | --- | --- | --- | --- |
| O=C(Nc1ccccc1-c1nc2c(C(=O)O)cccc2o1)c1ccccc1 | SYBR Green | – | blood stage | 75.8 µM |
| C[C@@H]1CN(c2nc3cc(Cl)ccc3n2Cc2ccccc2)C[C@H](C)N1 | – | NF54 | blood stage | 0.216 µM |
| C#CCCCCCCCCCCCC(O)CC(O)CO (centres unmarked) | – | D6 | blood stage | 25.9 µg/mL |
| O=C(O)c1ccc(-n2nc(-c3ccccc3O)nc2-c2ccccc2O)cc1 | SYBR Green | – | blood stage | 47.7 µM |
| O=C1C(O)=C([C@H]2CC[C@H](c3ccc(Cl)cc3)CC2)C(=O)c2ccccc21 | – | 3D7 | 24 h, blood stage | 0.0065 µM |
| O=C(Nc1ccnc(C(F)(F)F)c1)Nc1cccc2c1OC(F)(F)O2 | – | NF54 | blood stage | 0.7 µM |
| C[C@@]12CCC[C@]3(C)C4=CC(=O)OCC4=C[C@@H](OC1=O)C23 (some centres unmarked) | – | W2 | 72 h, drug-resistant strain, blood stage | 0.2 µg/mL |
| O=C(O)/C=C/C=C/c1cccc(Oc2cc(Cl)cc(Cl)c2)c1 | SYBR Green | – | blood stage | 54.1 µM |
| O=C(O)c1cc(F)ccc1NC(=O)c1ccccc1-c1ccccc1 | resazurin | NF54 | 48 h, gametocyte | 0.674 µM |
| COc1cccc2c(=O)c(C)c(-c3ccc(Cc4ccc(OC(F)(F)F)cc4)cc3)[nH]c12 | – | 3D7 | blood stage | > 0.35 µM |
| COc1cccc(N2CCN(C3=Nc4c(F)cccc4[C@H](CC(=O)O)N3c3cc(C(F)(F)F)ccc3OC)CC2)c1 | SYBR Green | – | blood stage | 9.95 µM |
| Clc1ccc2c(nc(N3CCNCC3)n2Cc2ccccc2)c1-c1ccncc1 | – | NF54 | blood stage | 2.17 µM |
| COC1=CC(c2ccc[nH]2)=NC1=Cc1ccc(CCCCCCCCCCCO)[nH]1 | – | D6 | blood stage | 0.059 µM |
| C[C@@H]1CC[C@H]2[C@@H](C)C(=O)O[C@@H]3O[C@@]4(C)CC[C@@H]1[C@]32OO4 | – | W2 | 72 h, drug-resistant strain, blood stage | 0.0038 µg/mL |
| O=C(Nc1ccc2c(c1)B(O)OC2)Nc1ccc(F)c(C(F)(F)F)c1 | – | NF54 | blood stage | 3.1 µM |
| CCCCCCCc1c(O)cc(CC=C(C)C)c(O)c1C=O | – | W2 | 72 h, drug-resistant strain, blood stage | 2.7 µg/mL |
| Clc1ccc2c(nc(N3CCNCC3)n2Cc2ccccc2)c1Cl | – | NF54 | blood stage | 0.055 µM |
| CN1CCN(C2CCN(c3nccc4[nH]c(-c5ccc(F)c(C(F)(F)F)c5)nc34)CC2)CC1 | – | NF54 | blood stage | < 0.1 µM |
| CCN(CC)CCCC(C)Nc1ccnc2cc(Cl)ccc12 (centres unmarked) | – | D10 | 72 h | 0.02 µM |
| O=C(O)c1cc(-c2ccc(Br)cc2)nc2ccc(Cl)cc12 | SYBR Green | – | blood stage | 60 µM |
| CCN(CC)CCCC(C)Nc1ccnc2cc(Cl)ccc12 (centres unmarked) | – | – | – | 0.201 µM |

| Compound | assay | test system | conditions | IC50 |
| --- | --- | --- | --- | --- |
| Cc1ccc(-c2ccccc2C(=O)Nc2c(C)cccc2C(=O)O)cc1 | – | NF54 | 48 h, blood stage | > 10 µM |
| Cc1onc(-c2ccccc2)c1-c1ccc(S(N)(=O)=O)cc1 | SYBR Green | – | blood stage | > 100 µM |
| C[C@@H]1CC[C@H]2[C@@H](C)C(=O)O[C@@H]3O[C@@]4(C)CC[C@@H]1[C@]32OO4 | – | D6 | blood stage | 0.0085 µg/mL |
| c1ccc(Cn2c(N3CCNCC3)nc3cc(-c4cc[nH]n4)ccc32)cc1 | – | NF54 | blood stage | > 10 µM |
| COc1cccc2c(-c3ccc4c(c3O)[C@@H](C)N[C@H](C)C4)c(C)cc(OC)c12 | SYBR Green | NF54 | blood stage | 1.33 µM |
| O=C(Nc1ccccc1C(=O)O)c1ccc(-c2ccc(F)cc2)cc1 | resazurin | NF54 | 48 h, gametocyte | > 10 µM |
| COC(=O)c1cccc(-c2nc3c(N4CCC(N5CCN(C)CC5)CC4)nccc3[nH]2)c1 | – | NF54 | blood stage | < 0.1 µM |
| CCc1ccc(C2=NC(=Cc3ccc(CCCCCCCCCC(C)O)[nH]3)C(OC)=C2)[nH]1 (centres unmarked) | – | D6 | blood stage | 0.017 µM |
| CN1CCN(C2CCN(c3nccc4[nH]c(-c5cc(F)cc(F)c5)nc34)CC2)CC1 | – | NF54 | blood stage | < 0.1 µM |
| Cc1ccc2oc(-c3cc(NC(=O)Cc4ccccc4)ccc3Cl)nc2c1 | SYBR Green | – | blood stage | 23.4 µM |
| COC(=O)c1ccc2c(c1)nc(C1CCNCC1)n2Cc1ccccc1 | – | NF54 | blood stage | 3.83 µM |
| Cc1cccc(C(=O)O)c1NC(=O)c1ccc(-c2ccccc2)cc1 | resazurin | NF54 | 48 h, gametocyte | 1.14 µM |
| c1ccc(Cn2c(N3CCNCC3)nc3cc(-c4ccncc4)ccc32)cc1 | – | NF54 | blood stage | 1.67 µM |
| C[C@@H](c1cc(Cl)cc(Cl)c1)N(C)c1ncc2c(N)nc(N)nc2n1 | SYBR Green | – | blood stage | 8.18 µM |
| COC1=CC(c2cccn2C)=NC1=Cc1ccc(CCCCCCCCCC(C)O)[nH]1 (centres unmarked) | – | D6 | blood stage | 2.33 µM |
| NCCNc1nc2cc(Cl)ccc2n1Cc1ccccc1 | – | NF54 | blood stage | 0.245 µM |
| Cc1cccc(C(=O)O)c1NC(=O)c1ccccc1-c1ccccc1 | resazurin | NF54 | 48 h, gametocyte | > 10 µM |
| C[C@@H]1CC[C@H]2[C@@H](C)C(=O)O[C@@H]3O[C@@]4(C)CC[C@@H]1[C@]32OO4 | – | W2 | drug-resistant strain, blood stage | 0.009 µg/mL |
| NCCCNc1nc2ccccc2n1Cc1ccccc1 | – | NF54 | blood stage | 4.09 µM |
| C#CCCCCCCCCC=CCC(O)CC(O)CO (centres unmarked) | – | D6 | blood stage | > 47.6 µg/mL |
